Results on three molecules are retold here after ChEMBL document CHEMBL5236609, “Optimization of 1,2,4-Triazole-3-thiones toward Broad-Spectrum Metallo-β-lactamase Inhibitors Showing Potent Synergistic Activity on VIM- and NDM-1-Producing Clinical Isolates” (J Med Chem, 2022).

A short description of experiment [1]: Binding affinity to Zn(II) assessed as change in enthalpy by isothermal calorimetric assay. (ITC needs no label: the signal is the heat of the interaction.)
Experiment [2] has as its target T1, Aminopeptidase N (Sus scrofa) (UniProt P15145).
T1 sequence (whole entry): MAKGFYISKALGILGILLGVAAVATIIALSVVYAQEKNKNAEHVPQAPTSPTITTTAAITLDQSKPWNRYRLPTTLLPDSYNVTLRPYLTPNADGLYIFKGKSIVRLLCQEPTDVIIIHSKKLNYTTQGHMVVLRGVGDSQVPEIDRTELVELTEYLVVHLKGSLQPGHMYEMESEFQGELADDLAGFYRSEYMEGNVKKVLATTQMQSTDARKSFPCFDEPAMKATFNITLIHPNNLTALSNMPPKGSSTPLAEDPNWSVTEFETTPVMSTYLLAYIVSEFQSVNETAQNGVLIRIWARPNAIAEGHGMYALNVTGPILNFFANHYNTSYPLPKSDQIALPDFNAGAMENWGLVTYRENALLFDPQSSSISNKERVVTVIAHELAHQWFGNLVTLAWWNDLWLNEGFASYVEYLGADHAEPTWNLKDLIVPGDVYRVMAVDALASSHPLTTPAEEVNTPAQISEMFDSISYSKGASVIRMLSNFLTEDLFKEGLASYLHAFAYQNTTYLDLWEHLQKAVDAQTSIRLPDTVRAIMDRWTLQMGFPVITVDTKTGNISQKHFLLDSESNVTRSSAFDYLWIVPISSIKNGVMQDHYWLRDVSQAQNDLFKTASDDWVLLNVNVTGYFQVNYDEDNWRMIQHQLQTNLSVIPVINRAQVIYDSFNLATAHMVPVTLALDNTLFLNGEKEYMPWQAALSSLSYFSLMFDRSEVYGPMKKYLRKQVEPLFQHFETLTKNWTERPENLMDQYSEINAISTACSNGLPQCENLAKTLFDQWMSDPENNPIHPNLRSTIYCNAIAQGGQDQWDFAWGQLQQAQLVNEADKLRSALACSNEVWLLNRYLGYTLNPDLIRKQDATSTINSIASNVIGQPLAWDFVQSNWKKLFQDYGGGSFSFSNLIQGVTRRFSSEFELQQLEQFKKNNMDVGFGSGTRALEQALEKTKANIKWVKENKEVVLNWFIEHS
Briefly: Inhibition of porcine APN using fluorogenic substrate H-Leu-AMC measured for 1 h rat 100 uM relative to control.

Experiment [3] deals with Bacteria. Briefly: Binding affinity to bacterial VIM-2 (unknown origin) assessed as Gibbs free energy by isothermal calorimetric assay. Summed up:
(§1)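 ITC at 25 °C. VIM-2 at 19 μM in 10 mM HEPES-NaOH, 0.15 M NaCl, pH 7.5 with DMSO matched to 1%, titrated with compound at 200 μM: one 0.5 μL injection, then 19 × 2 μL at 150 s intervals. Buffer dilution heats subtracted. Nonlinear fit gives n, Ka and ΔH°; values regarded as apparent.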

The subject of experiment [4] is Bacteria. The experiment is described as follows: Binding affinity to bacterial VIM-2 (unknown origin) assessed as change in entropy by isothermal calorimetric assay. Summed up:
as §1

For experiment [5], the system named is Klebsiella pneumoniae. The experiment is described as follows: Antimicrobial activity against blaVIM-1-producing multidrug-resistant Klebsiella pneumoniae 7023 clinical isolate assessed as meropenem MIC using cation-adjusted Mueller-Hinton broth at 32 ug/ml by broth microdilution method (reference value: […] ug/ml). The format is functional. Particulars: dose 32 µg/ml. Summed up:
(§2)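 Checkerboard broth microdilution in cation-supplemented Mueller–Hinton broth, inoculum 5×10^4 CFU/well, per CLSI. […] The average fractional inhibitory concentration index was computed from the checkerboard.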
In general terms: Dilution methods test growth across graded concentrations, often in twofold steps.

Experiment [6] deals with Klebsiella pneumoniae. Briefly: Antimicrobial activity against blaVIM-1-producing multidrug-resistant Klebsiella pneumoniae 7023 clinical isolate assessed as meropenem MIC using cation-adjusted Mueller-Hinton broth at 8 ug/ml by broth microdilution method (reference value: […] ug/ml). The format is functional. To be noted: dose 8 µg/ml. Summed up: as §2
Experiment [7] has as its system Klebsiella pneumoniae. The experiment is described as follows: Antimicrobial activity against blaVIM-1-producing multidrug-resistant Klebsiella pneumoniae 7023 clinical isolate assessed as meropenem MIC using cation-adjusted Mueller-Hinton broth at 4 ug/ml by broth microdilution method (reference value: […] ug/ml). The format is functional. Particulars: dose 4 µg/ml. Summed up:
as §2

Experiment [8] deals with Klebsiella pneumoniae. The experiment is described as follows: Antimicrobial activity against blaVIM-1-producing multidrug-resistant Klebsiella pneumoniae 7023 clinical isolate assessed as meropenem MIC using cation-adjusted Mueller-Hinton broth at 0.5 ug/ml by broth microdilution method (reference value: […] ug/ml). To be noted: dose 0.5 µg/ml. The format is functional. Summed up: as §2

Experiment [9] deals with Klebsiella pneumoniae. Briefly: Antimicrobial activity against blaVIM-4-producing multidrug-resistant Klebsiella pneumoniae VA-416/02 clinical isolate assessed as meropenem MIC using cation-adjusted Mueller-Hinton broth at 32 ug/ml by broth microdilution method (reference value: […] ug/ml). Particulars: dose 32 µg/ml. The format is functional. Summed up:
as §2

Experiment [10] relates to Klebsiella pneumoniae. Briefly: Antimicrobial activity against blaVIM-4-producing multidrug-resistant Klebsiella pneumoniae VA-416/02 clinical isolate assessed as meropenem MIC using cation-adjusted Mueller-Hinton broth at 16 ug/ml by broth microdilution method (reference value: […] ug/ml). The format is functional. Particulars: dose 16 µg/ml. Summed up:
as §2

For experiment [11], the system named is Klebsiella pneumoniae. Briefly: Antimicrobial activity against blaVIM-4-producing multidrug-resistant Klebsiella pneumoniae VA-416/02 clinical isolate assessed as meropenem MIC using cation-adjusted Mueller-Hinton broth at 2 ug/ml by broth microdilution method (reference value: […] ug/ml). The format is functional. To be noted: dose 2 µg/ml. Summed up:
as §2

The test system of experiment [12] is Klebsiella pneumoniae. Briefly: Antimicrobial activity against blaVIM-4-producing multidrug-resistant Klebsiella pneumoniae VA-416/02 clinical isolate assessed as meropenem MIC using cation-adjusted Mueller-Hinton broth at 1 ug/ml by broth microdilution method (reference value: […] ug/ml). The format is functional. To be noted: dose 1 µg/ml. Summed up: as §2

Experiment [13] relates to Klebsiella pneumoniae. The experiment is described as follows: Antimicrobial activity against blaVIM-4-producing multidrug-resistant Klebsiella pneumoniae VA-416/02 clinical isolate assessed as meropenem MIC using cation-adjusted Mueller-Hinton broth at 0.5 ug/ml by broth microdilution method (reference value: […] ug/ml). The format is functional. Particulars: dose 0.5 µg/ml. Summed up: as §2

Experiment [14] relates to Escherichia coli. Briefly: Antimicrobial activity against blaNDM-1-producing multidrug-resistant Escherichia coli SI-004 clinical isolate assessed as meropenem MIC using cation-adjusted Mueller-Hinton broth at 16 ug/ml by broth microdilution method (reference value: 64 ug/ml). Particulars: dose 16 µg/ml. The format is functional. Summed up: as §2
Experiment [15] relates to Escherichia coli. Briefly: Antimicrobial activity against blaNDM-1-producing multidrug-resistant Escherichia coli SI-004 clinical isolate assessed as meropenem MIC using cation-adjusted Mueller-Hinton broth at 8 ug/ml by broth microdilution method (reference value: 64 ug/ml). The format is functional. To be noted: dose 8 µg/ml. Summed up: as §2
For experiment [16], the system named is Escherichia coli. The experiment is described as follows: Antimicrobial activity against blaNDM-1-producing multidrug-resistant Escherichia coli SI-004 clinical isolate assessed as meropenem MIC using cation-adjusted Mueller-Hinton broth at 1 ug/ml by broth microdilution method (reference value: 64 ug/ml). The format is functional. To be noted: dose 1 µg/ml. Summed up: as §2

The test system of experiment [17] is Bacteria. The experiment is described as follows: Inhibition of bacterial Metallo-beta-lactamase VIM-1 (unknown origin) at 100 uM relative to control. Summed up: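 Reporter-substrate assay with purified MBL (1–70 nM final) in 50 mM HEPES pH 7.5 at 30 °C. […] Inhibitor 0.5–1000 μM final. Ki derived from the v0/vi vs [I] slope assuming competitive inhibition, or from a Dixon plot. Ki given when inhibition >70%, otherwise % inhibition at 100 μM. Triplicate.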

SMILES strings stand for the structures.

Consider `O=C(O)[C@H](CCCn1c(-c2ccccc2)n[nH]c1=S)N(Cc1ccccn1)Cc1ccccn1`, for which the deltaH in [1] came out at 6 kcal/mol. In [2], the inhibition (usually the drop in the measured response relative to a control, in per cent) stood at 30%.

In experiment [2], `Cc1[nH]cnc1CN(Cc1c[nH]cn1)[C@@H](CCCn1c(-c2ccccc2)n[nH]c1=S)C(=O)O` returned an inhibition of 58%.

On to `O=C(O)[C@H](CCCn1c(-c2ccccc2)n[nH]c1=S)N(Cc1c[nH]cn1)Cc1c[nH]cn1`, for which the deltaH in experiment [1] was 5 kcal/mol. Besides, the deltaG with Bacteria [3] is -8.4 kcal/mol. The TdeltaS in the experiment with Bacteria [4] was -1.4 kcal/mol. In addition, the minimal inhibitory concentration (MIC) (in general, the least concentration at which growth counts as inhibited) was found to be 0.03 µg/mL in the experiment with Klebsiella pneumoniae [5]; 1 µg/mL in the experiment with Klebsiella pneumoniae [6]; 2 µg/mL with Klebsiella pneumoniae [7]; 16 µg/mL with Klebsiella pneumoniae [8]; 0.03 µg/mL in the experiment with Klebsiella pneumoniae [9]; 0.06 µg/mL in the experiment on Klebsiella pneumoniae [10]. In addition, the MIC with Klebsiella pneumoniae [11] turned out to be 4 µg/mL; in the experiment with Klebsiella pneumoniae [12] it was 8 µg/mL; in the experiment with Klebsiella pneumoniae [13] it was 16 µg/mL; in the experiment with Escherichia coli [14] it was 0.06 µg/mL; in the experiment on Escherichia coli [15] it was 32 µg/mL; in the experiment with Escherichia coli [16], 64 µg/mL. Further, the inhibition in the experiment on Bacteria [17] worked out at 57%.
